Experimental data taken from paper PMC8223535 (The Yale Journal of Biology and Medicine, 2021).

Legend:
[1] = cited from earlier work
[2] = system: Trypanosoma congolense IL3000 bloodstream form; experiment: In vitro anti-Trypanosoma activity, luminescence-based parasite viability; format: cell-based; conditions: 72 h, 0 to 25 µg/mL
Outline: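 T. congolense IL3000 bloodstream forms were kept in HMI-9-type medium (IMDM, 20% FBS, supplements) in air at 33°C. Parasites were seeded at 1 × 10^5 cells/mL with test compound at 0 to 25 µg/mL and incubated 72 h at 33°C. Viability was read by ATP luminescence. Pentamidine was the reference. The 50% value came from a non-linear regression dose-response fit. Triplicates, three independent runs.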

[3] = system: T. brucei brucei (Lafia strain); experiment: In vivo anti-Trypanosoma evaluation in infected rats; parameters: species or system Trypanosoma brucei brucei in male Wistar rats; conditions: 3.5 mg/kg bw in corn oil, reference drug, data not shown
Outline: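 Male Wistar rats (120–130 g, acclimated 14 days) each received 0.2 mL of infected rat blood diluted in 0.9% saline (1 x 102 trypanosomes). Dosing began after the 72-h lag, on the first parasite-positive day. It ran daily for 5 days: test compound at 40 mg/kg bw or diminazene aceturate at 3.5 mg/kg bw, in corn oil. Controls were vehicle-infected and uninfected. Tail-blood smears were counted at ×100, and survival was tracked. n=5, mean ± SEM, ANOVA with Dunnett.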

Nc1nc(N)nc(Nc2ccc([As]3SCC(CO)S3)cc2)n1 (centres unmarked) [melarsoprol]
encephalopathy ([1]; patients treated for late-stage trypanosomiasis): more than 10 % of patients
fatal outcomes among encephalopathy cases ([1]; share of the encephalopathy cases): 40%

N=C(N)c1ccc(OCCCCCOc2ccc(C(=N)N)cc2)cc1 [pentamidine]
effect on in vitro growth of T. congolense (in words) [2]: appreciably hindered the in vitro growth of T. congolense

CC(=O)NCC(=O)O.CC(=O)NCC(=O)O.N=C(N)c1ccc(N=NNc2ccc(C(=N)N)cc2)cc1 [diminazene aceturate]
outcome of infected rats (survival) [3]: survived the infection
systemic parasite burden of infected rats [3]: systemic parasite burden cleared
